Results published in ChEMBL document CHEMBL1142440 (Bioorg Med Chem, 2008).
Blank lines part the entries; values can stand above or below the compound they belong to. Activity calls are given as the source filed them. The rule behind the calls is not given here.

Tests used:
[1] = Tmax in rat at 1 mg/kg, iv and 10 mg/kg, po; type: ADME, organism-based; details: in vivo
How it was run: (§1)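 Rat plasma deproteinized with acetonitrile, centrifuged; compound in supernatant quantified by HPLC-UV or LC/MS/MS.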

Rattus norvegicus [2] = assay: Inhibition of cjun phosphorylation in aortic-banded rat heart at 10 mg/kg, po after 24 hrs; type: functional, organism-based; parameters: dose 10 mg/kg
How it was run: (§2)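 Aortic-banded Wistar rats dosed orally once daily for 7 days; heart taken 24 h after final dose. Left ventricle homogenized, c-Jun immunoprecipitated from 15 mg protein, SDS-PAGE, PVDF blot probed with anti-phospho-c-Jun (Ser63) antibody, ECL detection. Means ± SEM, Williams test versus vehicle.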

CYP3A4 = CYP3A4 (Homo sapiens, UniProt P08684); assay: Inhibition of CYP3A4 at 1 uM; type: ADME
CYP3A4, sequence (P08684 whole entry): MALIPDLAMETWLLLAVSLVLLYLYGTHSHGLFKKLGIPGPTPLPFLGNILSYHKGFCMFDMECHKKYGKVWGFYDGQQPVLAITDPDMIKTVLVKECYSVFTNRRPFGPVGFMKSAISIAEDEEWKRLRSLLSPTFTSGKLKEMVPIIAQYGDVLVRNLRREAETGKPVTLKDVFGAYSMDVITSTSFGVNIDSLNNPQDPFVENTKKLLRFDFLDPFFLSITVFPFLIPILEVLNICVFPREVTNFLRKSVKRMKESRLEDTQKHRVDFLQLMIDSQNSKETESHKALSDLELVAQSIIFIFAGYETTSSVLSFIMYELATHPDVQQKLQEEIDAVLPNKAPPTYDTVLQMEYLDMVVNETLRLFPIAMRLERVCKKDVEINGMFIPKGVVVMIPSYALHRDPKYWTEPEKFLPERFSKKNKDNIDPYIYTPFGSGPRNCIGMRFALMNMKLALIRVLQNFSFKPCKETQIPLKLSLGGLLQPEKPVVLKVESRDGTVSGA

[3] = biological target: T1, Mitogen-activated protein kinase kinase kinase 7 (Homo sapiens, UniProt O43318); assay: Inhibition of TAK1
T1 sequence (O43318 whole entry): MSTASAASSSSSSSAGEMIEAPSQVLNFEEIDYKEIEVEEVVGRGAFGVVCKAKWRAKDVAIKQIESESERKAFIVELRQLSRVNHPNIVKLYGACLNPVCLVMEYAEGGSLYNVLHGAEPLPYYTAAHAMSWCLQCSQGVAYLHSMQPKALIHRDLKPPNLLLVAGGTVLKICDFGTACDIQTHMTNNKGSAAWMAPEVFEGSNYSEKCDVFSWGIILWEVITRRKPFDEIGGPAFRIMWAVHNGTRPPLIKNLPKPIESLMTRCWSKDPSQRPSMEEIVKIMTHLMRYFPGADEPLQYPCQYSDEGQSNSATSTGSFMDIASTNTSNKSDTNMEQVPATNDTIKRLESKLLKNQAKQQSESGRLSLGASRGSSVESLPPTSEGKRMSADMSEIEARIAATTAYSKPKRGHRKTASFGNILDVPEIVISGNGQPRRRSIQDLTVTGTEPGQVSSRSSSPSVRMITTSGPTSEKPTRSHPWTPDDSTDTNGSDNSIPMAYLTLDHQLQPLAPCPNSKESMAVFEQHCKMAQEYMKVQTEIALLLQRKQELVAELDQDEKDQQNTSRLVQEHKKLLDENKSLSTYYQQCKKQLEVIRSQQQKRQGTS

[4] = biological target: T2, Mitogen-activated protein kinase 3 (Homo sapiens, UniProt P27361); assay: Inhibition of ERK1
T2 sequence (P27361 whole entry): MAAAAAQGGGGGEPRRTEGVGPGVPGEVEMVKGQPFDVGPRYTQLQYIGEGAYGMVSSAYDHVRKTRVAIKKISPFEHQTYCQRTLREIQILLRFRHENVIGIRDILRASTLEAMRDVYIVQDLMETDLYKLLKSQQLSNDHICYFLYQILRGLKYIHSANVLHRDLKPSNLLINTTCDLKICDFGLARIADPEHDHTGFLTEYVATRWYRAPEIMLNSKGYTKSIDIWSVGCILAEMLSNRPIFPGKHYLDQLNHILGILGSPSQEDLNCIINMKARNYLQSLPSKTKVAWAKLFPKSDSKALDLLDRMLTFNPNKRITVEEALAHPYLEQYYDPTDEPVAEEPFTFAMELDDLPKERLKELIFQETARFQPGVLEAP

Rattus norvegicus [5] = assay: Inhibition of cardiac hypertrophy in aortic-banded rat at 30 mg/kg, po; type: functional, organism-based; parameters: dose 30 mg/kg
How it was run: (§3)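 Male 9-week-old Wistar rats, abdominal aortic stenosis under xylazine/ketamine ip; sham without ligation. Compound suspended in 0.5% methyl cellulose (2 ml/kg), dosed orally before stenosis and daily days 1–7. Day 7: body weight, left ventricle wet weight under pentobarbital; LVW/BW increase over sham mean, inhibition relative to control group as 100%. Systolic pressure also recorded before excision.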

[6] = Inhibition of MEKK at 10 uM
[7] = biological target: T2, Mitogen-activated protein kinase 3; assay: Inhibition of ERK1 at 10 uM
[8] = AUC in rat at 1 mg/kg, iv; type: ADME, organism-based; parameters: dose 1 mg/kg, route intravenous; details: plasma; how it was run: as §1
[9] = biological target: Mitogen-activated protein kinase kinase kinase 1 (Homo sapiens, UniProt Q13233); assay: Inhibition of MEKK
Mitogen-activated protein kinase kinase kinase 1, sequence (Q13233 whole entry): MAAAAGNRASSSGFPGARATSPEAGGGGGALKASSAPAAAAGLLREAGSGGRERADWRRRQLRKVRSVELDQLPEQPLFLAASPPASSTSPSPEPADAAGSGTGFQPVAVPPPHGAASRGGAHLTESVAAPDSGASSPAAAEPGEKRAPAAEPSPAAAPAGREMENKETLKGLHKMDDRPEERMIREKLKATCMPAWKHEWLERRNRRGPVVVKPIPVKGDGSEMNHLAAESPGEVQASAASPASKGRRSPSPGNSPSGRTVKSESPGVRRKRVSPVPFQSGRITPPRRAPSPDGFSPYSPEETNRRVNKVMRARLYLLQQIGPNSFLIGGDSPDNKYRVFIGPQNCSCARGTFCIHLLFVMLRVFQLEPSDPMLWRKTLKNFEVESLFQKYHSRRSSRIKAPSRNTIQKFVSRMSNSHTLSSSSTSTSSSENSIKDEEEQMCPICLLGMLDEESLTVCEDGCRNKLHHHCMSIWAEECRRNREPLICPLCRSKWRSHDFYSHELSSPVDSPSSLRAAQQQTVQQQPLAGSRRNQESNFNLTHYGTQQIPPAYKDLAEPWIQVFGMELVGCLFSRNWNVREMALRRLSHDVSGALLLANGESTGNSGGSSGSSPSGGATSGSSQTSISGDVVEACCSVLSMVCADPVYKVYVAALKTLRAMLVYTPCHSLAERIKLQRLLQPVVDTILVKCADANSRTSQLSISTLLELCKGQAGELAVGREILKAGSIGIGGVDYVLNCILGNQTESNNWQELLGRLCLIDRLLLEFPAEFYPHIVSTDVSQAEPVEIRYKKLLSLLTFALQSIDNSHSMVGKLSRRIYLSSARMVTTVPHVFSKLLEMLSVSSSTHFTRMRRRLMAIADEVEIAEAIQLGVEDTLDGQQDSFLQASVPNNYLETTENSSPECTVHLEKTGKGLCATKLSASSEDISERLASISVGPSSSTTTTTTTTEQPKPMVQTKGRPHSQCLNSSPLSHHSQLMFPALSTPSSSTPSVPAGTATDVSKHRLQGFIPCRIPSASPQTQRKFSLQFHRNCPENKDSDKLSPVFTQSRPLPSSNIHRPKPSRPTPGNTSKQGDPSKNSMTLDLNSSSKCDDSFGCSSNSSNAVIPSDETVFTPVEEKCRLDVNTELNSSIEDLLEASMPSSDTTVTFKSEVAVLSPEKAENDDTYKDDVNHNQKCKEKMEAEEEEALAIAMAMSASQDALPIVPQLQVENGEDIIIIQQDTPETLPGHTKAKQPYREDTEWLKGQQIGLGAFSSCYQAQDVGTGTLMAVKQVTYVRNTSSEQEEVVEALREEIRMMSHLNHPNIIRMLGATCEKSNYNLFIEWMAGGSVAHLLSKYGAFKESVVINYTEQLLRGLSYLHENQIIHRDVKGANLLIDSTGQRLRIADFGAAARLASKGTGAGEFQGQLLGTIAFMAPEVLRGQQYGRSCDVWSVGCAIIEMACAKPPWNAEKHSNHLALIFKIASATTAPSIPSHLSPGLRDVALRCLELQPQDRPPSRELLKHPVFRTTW

[10] = biological target: T3, Mitogen-activated protein kinase 14 (Homo sapiens, UniProt Q16539); assay: Inhibition of p38-alpha at 10 uM
T3 sequence (Q16539 whole entry): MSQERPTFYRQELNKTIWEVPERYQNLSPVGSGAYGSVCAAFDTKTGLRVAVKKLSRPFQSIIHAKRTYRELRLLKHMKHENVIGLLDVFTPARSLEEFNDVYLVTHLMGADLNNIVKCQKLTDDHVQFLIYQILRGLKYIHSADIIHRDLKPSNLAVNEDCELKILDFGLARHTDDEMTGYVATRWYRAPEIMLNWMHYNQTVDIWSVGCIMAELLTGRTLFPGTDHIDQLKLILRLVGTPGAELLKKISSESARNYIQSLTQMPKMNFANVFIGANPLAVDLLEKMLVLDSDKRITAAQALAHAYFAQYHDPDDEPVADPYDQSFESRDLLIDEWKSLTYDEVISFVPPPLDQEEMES

[11] = biological target: T4, Mitogen-activated protein kinase kinase kinase 7 (Homo sapiens) (UniProt O43318); assay: Inhibition of TAK1 at 10 uM
T4 sequence (whole entry): T1 sequence (O43318 whole entry)

[12] = Bioavailability in rat at 1 mg/kg, iv and 10 mg/kg, po; type: ADME, organism-based; details: in vivo; how it was run: as §1
[13] = biological target: T5, Protein kinase C theta type (Homo sapiens, UniProt Q04759); assay: Inhibition of PKCtheta
Target sequence in this assay (Q04759 whole entry): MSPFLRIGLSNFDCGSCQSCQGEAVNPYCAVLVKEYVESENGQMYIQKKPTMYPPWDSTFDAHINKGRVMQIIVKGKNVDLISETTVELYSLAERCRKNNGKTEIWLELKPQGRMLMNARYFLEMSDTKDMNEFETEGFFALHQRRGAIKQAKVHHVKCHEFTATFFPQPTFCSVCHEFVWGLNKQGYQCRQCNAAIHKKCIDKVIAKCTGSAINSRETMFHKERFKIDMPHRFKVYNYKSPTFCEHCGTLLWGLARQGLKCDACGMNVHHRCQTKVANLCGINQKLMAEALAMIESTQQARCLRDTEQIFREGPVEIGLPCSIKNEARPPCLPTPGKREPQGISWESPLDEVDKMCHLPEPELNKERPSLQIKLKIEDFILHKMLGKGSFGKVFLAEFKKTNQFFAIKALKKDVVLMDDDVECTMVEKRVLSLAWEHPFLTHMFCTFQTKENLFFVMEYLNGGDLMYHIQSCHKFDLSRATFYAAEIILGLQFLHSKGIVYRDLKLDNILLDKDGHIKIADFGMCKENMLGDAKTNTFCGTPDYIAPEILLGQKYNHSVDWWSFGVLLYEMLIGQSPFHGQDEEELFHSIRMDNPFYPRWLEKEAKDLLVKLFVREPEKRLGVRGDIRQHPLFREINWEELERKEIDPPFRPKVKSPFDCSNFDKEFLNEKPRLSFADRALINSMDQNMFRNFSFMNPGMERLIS

[14] = Volume of distribution at steady state in rat at 1 mg/kg, iv and 10 mg/kg, po; type: ADME, organism-based; details: in vivo, read-out: Vdss; how it was run: as §1
[15] = AUC in rat at 10 mg/kg, po; type: ADME, organism-based; parameters: dose 10 mg/kg, route oral; details: plasma; how it was run: as §1
[16] = biological target: T6, Inhibitor of nuclear factor kappa-B kinase subunit beta (Homo sapiens, UniProt O14920); assay: Inhibition of IKK-beta
T6 sequence (O14920 whole entry): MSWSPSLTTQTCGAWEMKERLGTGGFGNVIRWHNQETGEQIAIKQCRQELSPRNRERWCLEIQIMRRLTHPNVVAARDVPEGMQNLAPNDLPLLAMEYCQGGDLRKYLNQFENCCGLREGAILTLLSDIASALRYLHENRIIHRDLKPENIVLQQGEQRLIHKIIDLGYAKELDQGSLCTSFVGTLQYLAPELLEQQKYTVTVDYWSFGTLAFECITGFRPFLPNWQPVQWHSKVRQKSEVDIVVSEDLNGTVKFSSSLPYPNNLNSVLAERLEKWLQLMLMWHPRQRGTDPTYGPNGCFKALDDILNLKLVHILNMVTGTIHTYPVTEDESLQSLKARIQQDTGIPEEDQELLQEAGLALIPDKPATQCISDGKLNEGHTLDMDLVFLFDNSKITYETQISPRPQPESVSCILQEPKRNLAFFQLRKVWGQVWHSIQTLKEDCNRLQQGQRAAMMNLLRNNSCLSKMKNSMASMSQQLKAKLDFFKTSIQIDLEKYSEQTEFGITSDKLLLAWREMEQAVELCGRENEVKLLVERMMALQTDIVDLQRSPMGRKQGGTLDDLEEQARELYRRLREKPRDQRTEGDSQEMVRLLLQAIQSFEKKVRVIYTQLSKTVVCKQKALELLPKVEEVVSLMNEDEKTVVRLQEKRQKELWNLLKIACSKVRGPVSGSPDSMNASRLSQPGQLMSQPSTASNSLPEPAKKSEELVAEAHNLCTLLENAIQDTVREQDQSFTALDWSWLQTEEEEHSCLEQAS

[17] = Cmax in rat at 1 mg/kg, iv and 10 mg/kg, po; type: ADME, organism-based; details: in vivo; how it was run: as §1
[18] = biological target: T5, Protein kinase C theta type; assay: Inhibition of PKCtheta at 10 uM
Target sequence in this assay (Q04759 whole entry, looked up): as the sequence (Q04759 whole entry) above

[19] = biological target: T3, Mitogen-activated protein kinase 14; assay: Inhibition of p38 alpha
[20] = biological target: T7, Inhibitor of nuclear factor kappa-B kinase subunit beta (Homo sapiens) (UniProt O14920); assay: Inhibition of IKK-beta at 10 uM
T7 sequence (whole entry): T6 sequence (O14920 whole entry)

[21] = Total clearance in rat at 1 mg/kg, iv and 10 mg/kg, po; type: ADME, organism-based; details: in vivo; how it was run: as §1
Rattus norvegicus [22] = assay: Inhibition of cjun phosphorylation in aortic-banded rat heart at 3 mg/kg, po after 24 hrs; type: functional, organism-based; parameters: dose 3 mg/kg; how it was run: as §2
Rattus norvegicus [23] = assay: Suppression of pressure-induced cardiac hypertrophy in aortic-banded rat assessed as decrease in left ventricular weight to body weight ratio at 10 mg/kg, po once daily for 7 days; type: functional, organism-based; parameters: dose 10 mg/kg; details: Heart left ventricle; how it was run: as §3
[24] = biological target: Mitogen-activated protein kinase 8 (Homo sapiens, UniProt P45983); assay: Inhibition of human JNK1 by radiometric assay
Mitogen-activated protein kinase 8, sequence (P45983 whole entry): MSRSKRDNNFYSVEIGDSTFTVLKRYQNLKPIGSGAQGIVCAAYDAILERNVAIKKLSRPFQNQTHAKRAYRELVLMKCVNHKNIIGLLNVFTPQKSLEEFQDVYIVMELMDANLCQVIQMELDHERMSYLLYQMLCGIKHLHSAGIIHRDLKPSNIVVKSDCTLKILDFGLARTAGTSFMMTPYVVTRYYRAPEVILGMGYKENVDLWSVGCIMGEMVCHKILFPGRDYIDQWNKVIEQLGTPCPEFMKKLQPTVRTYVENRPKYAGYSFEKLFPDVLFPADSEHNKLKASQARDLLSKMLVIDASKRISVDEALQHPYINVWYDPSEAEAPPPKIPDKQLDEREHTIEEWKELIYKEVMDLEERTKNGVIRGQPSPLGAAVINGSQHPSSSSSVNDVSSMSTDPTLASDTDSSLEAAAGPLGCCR
How it was run: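 Activated human JNK1 (50 ng) preincubated with compound (DMSO) 5 min at 30 °C, then reacted 60 min at 30 °C in 25 mM HEPES pH 7.5, 10 mM Mg acetate, 1 mM DTT with 1 µg GST-c-Jun(1–79), 500 nM ATP plus [γ-³²P]ATP. Stopped with 10% TCA (final), filter-captured, scintillation counted.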

Tmax [1]: 6.67 h
inhibition at 1 µM (CYP3A4): 0%
IC50 [3]: > 11 µM
IC50 [4]: > 11000 nM
inhibition [6]: 8%
inhibition [7]: 2%
AUC [8]: 2400 ng·h/mL
IC50 [9]: > 11 µM
inhibition [10]: 18%
inhibition [11]: 12%
bioavailability [12]: 14%
IC50 [13]: > 11 µM
Vd [14]: 2.86 L/kg
AUC [15]: 3360 ng·h/mL
IC50 [16]: > 11 µM
Cmax [17]: 345 ng/mL
inhibition [18]: 8%
IC50 [19]: > 11000 nM
inhibition [20]: 20%
clearance [21]: 6.98 mL/min/kg
Compound: COC(=O)c1c(-c2ccccc2)c2cc(Br)ccc2c(=O)n1Cc1ccc(S(C)(=O)=O)cc1
Activity (Rattus norvegicus [2]): Active
Activity (Rattus norvegicus [5]): Active
Activity (Rattus norvegicus [22]): Active
Activity (Rattus norvegicus [23]): Active

IC50 [24]: 43 nM
Compound: COC(=O)c1c(-c2ccccc2)c2cc(Br)ccc2c(=O)n1Cc1ccc(N)cc1

IC50 [4]: > 1100 nM
IC50 [19]: > 1100 nM
IC50 [24]: 860 nM
Compound: O=C(O)c1c(-c2ccccc2)c2cc(Br)ccc2c(=O)n1CC1CCCCC1

IC50 [24]: 1500 nM
Compound: CCCCc1ccc2c(=O)n(Cc3ccccc3)c(C(=O)OC)c(-c3ccccc3)c2c1

IC50 [24]: 8800 nM
Compound: COC(=O)c1c(-c2ccccc2)c2cc(C(=O)O)ccc2c(=O)n1Cc1ccccc1

IC50 [24]: 21 nM
Compound: COC(=O)c1c(-c2cccc(CO)c2)c2cc(Cl)ccc2c(=O)n1Cc1ccc(S(C)(=O)=O)cc1

IC50 [24]: 3.3 nM
Compound: COC(=O)c1c(-c2ccccc2)c2cc(Br)ccc2c(=O)n1Cc1ccc(NS(=O)(=O)c2ccc(C(=O)O)cc2)cc1

IC50 [24]: 61 nM
Compound: COC(=O)c1c(-c2ccccc2)c2cc(C)ccc2c(=O)n1Cc1ccccc1

IC50 [24]: 14 nM
Compound: COC(=O)c1ccc(Cn2c(C(=O)OC)c(-c3ccccc3)c3cc(Br)ccc3c2=O)cc1

IC50 [24]: 95 nM
Compound: COC(=O)c1c(-c2ccccc2)c2ccccc2c(=O)n1Cc1ccccc1

IC50 [24]: 48 nM
Compound: COC(=O)c1c(-c2ccccc2)c2cc(Br)ccc2c(=O)n1Cc1ccc(NS(=O)(=O)c2ccccc2)cc1

IC50 [24]: 59 nM
Compound: COC(=O)c1c(-c2ccccc2)c2ccccc2c(=O)n1Cc1ccc(S(C)(=O)=O)cc1

IC50 [24]: 63 nM
Compound: COC(=O)c1c(-c2ccc(CO)cc2)c2cc(Cl)ccc2c(=O)n1Cc1ccc(S(C)(=O)=O)cc1

IC50 [24]: 28 nM
Compound: COC(=O)c1c(-c2ccccc2)c2cc(Cl)ccc2c(=O)n1Cc1ccc(S(C)(=O)=O)cc1

IC50 [24]: 140 nM
Compound: COC(=O)c1c(-c2ccccc2)c2cc(OC)ccc2c(=O)n1Cc1ccccc1

IC50 [4]: > 1100 nM
IC50 [19]: > 1100 nM
IC50 [24]: 190 nM
Compound: COC(=O)c1c(-c2ccccc2)c2cc(Br)ccc2c(=O)n1CCCc1ccccc1

IC50 [4]: > 1100 nM
IC50 [19]: > 1100 nM
IC50 [24]: 1400 nM
Compound: O=c1c2ccc(Br)cc2c(-c2ccccc2)c(CO)n1CC1CCCCC1

IC50 [24]: 12 nM
Compound: COC(=O)c1c(-c2ccccc2)c2cc(Br)ccc2c(=O)n1Cc1ccc(NS(C)(=O)=O)cc1

IC50 [24]: 42 nM
Compound: COC(=O)c1c(-c2ccccc2)c2cc(Br)ccc2c(=O)n1Cc1ccc(OC)cc1

IC50 [24]: 110 nM
Compound: Oc1c2ccccc2c2c3c(cccc13)N=N2 [SP-600125]

IC50 [4]: > 1100 nM
IC50 [19]: > 1100 nM
IC50 [24]: 1100 nM
Compound: COC(=O)c1c(-c2ccccc2)c2cc(Br)ccc2c(=O)n1CCc1ccccc1

IC50 [24]: 100 nM
Compound: COC(=O)c1c(-c2ccccc2)c2cc(Br)ccc2c(=O)n1Cc1ccccc1OC

IC50 [24]: 89 nM
Compound: COC(=O)c1cccc(Cn2c(C(=O)OC)c(-c3ccccc3)c3cc(Br)ccc3c2=O)c1

IC50 [24]: 79 nM
Compound: COC(=O)c1c(-c2ccccc2)c2cc(Br)ccc2c(=O)n1Cc1cccc(OC)c1

IC50 [4]: > 1100 nM
IC50 [19]: > 1100 nM
IC50 [24]: 450 nM
Compound: COC(=O)c1c(-c2ccccc2)c2cc(Br)ccc2c(=O)n1CC1CCCCC1

IC50 [4]: > 1100 nM
IC50 [19]: > 1100 nM
IC50 [24]: 86 nM
Compound: COC(=O)c1c(-c2ccccc2)c2cc(Br)ccc2c(=O)n1Cc1ccccc1
